Test results taken from ChEMBL document CHEMBL5030534, “Discovery of Novel Anti-Breast-Cancer Inhibitors by Synergistically Antagonizing Microtubule Polymerization and Aryl Hydrocarbon Receptor Expression” (J Med Chem, 2021).
Active and inactive are the calls of the source. The rule behind the calls is not given here.

Assays:
MCF7 [1] = experiment: Antiproliferative activity against human MCF7 cells assessed as reduction in cell viability incubated for 48 hrs by MTT assay; assay type: functional, cell-based; settings: MCF7, 48 h
How it was run: (§1)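 Cells seeded at 5 × 10³ per well, incubated overnight, then exposed to a range of compound concentrations for 48 h. MTT added for 4 h, medium replaced with DMSO, absorbance read at 570 nm. MCF-7, L-O2 grown in DMEM; MCF-10A, MCF-7/ADR in RPMI 1640. Three independent runs.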

[2] = Antiproliferative activity against human MCF7/ADR cells assessed as reduction in cell viability incubated for 48 hrs by MTT assay; assay type: functional, cell-based; settings: MCF7, 48 h
How it was run: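 Cells seeded at 5 × 10³ per well, incubated overnight, then exposed to a range of compound concentrations for 48 h. MTT added for 4 h, medium replaced with DMSO, absorbance read at 570 nm. Three independent runs.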

MCF-10A = experiment: Antiproliferative activity against human MCF-10A cells assessed as reduction in cell viability incubated for 48 hrs by MTT assay; assay type: cell-based; how it was run: as §1
L02 = experiment: Antiproliferative activity against human L-O2 cells assessed as reduction in cell viability incubated for 48 hrs by MTT assay; assay type: cell-based; settings: L02, 48 h; how it was run: as §1
Tubulin (Homo sapiens) = Tubulin (Homo sapiens) (UniProt P68371+Q9H4B7+P0DPH7+P68366+Q13509+Q71U36+P04350+Q3ZCM7+P07437+P68363+Q9BQE3+Q6PEY2+Q13885+Q9BVA1+Q9BUF5); experiment: Induction of microtubule depolymerization in human MCF7 cells at 10 uM measured every 5 mins for 60 mins by spectrophotometric method; assay type: cell-based
How it was run: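 Purified tubulin at 2 mg/mL in PEM buffer preincubated on ice with compound or DMSO. PEG added to a final 3 mg/mL, then polymerization followed at 37 °C by absorbance at 350 nm every 5 min for 60 min.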

MCF7 [3] = experiment: Antitumor activity against human MCF7 cells xenografted in BALB/c nude mouse assessed as decrease in tumor weight at 20 mg/kg, iv administered every 2 days for 21 days and measured every 2 days; assay type: functional; parameters: scale not given: the % may be the effect or the level left; settings: time 21 day
How it was run: (§2)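 MCF-7 cells (6 × 10⁶) injected subcutaneously into right flank of BALB/c nude mice; after 7 days animals randomized, eight per group. Dosing iv every 2 days for 21 days, vehicle 10% DMSO/5% Tween 80/85% saline. Tumor size and body weight recorded every 2 days; tumors excised and weighed at sacrifice.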

MCF7 [4] = experiment: Antitumor activity against human MCF7 cells xenografted in BALB/c nude mouse assessed as decrease in tumor weight at 10 mg/kg, iv administered every 2 days for 21 days and measured every 2 days; assay type: functional; parameters: scale not given: the % may be the effect or the level left; settings: time 21 day; how it was run: as §2

In the case of `COc1ccc(N(C)c2cc(C)nc3ccccc23)cc1OC`, the IC50 (MCF7 [1]) is reported as 97 nM, the IC50 [2] is reported as 29 nM and the IC50 (MCF-10A) is reported as 473 nM. The IC50 (L02) was 2170 nM.

`Cc1cc(N(C)c2ccc(-c3ccccc3)cc2)c2ccccc2n1` gave an IC50 (MCF7 [1]) of over 1000 nM, an IC50 [2] of 817 nM and an IC50 (MCF-10A) of over 1000 nM. For the same molecule, the IC50 (L02) was 3450 nM.

`Cc1cc(N(C)c2ccc3c(c2)OCO3)c2ccccc2n1` showed an IC50 (MCF7 [1]) of 54 nM, an IC50 [2] of 46 nM and an IC50 (MCF-10A) of 127 nM. The IC50 (L02) was 2500 nM.

In the case of `Cc1cc(N(C)c2ccc3c(c2)cc(C)n3C)c2ccccc2n1`, the IC50 (MCF7 [1]) is reported as 2.4 nM, the IC50 [2] is reported as 2.2 nM and the IC50 (MCF-10A) is reported as 10 nM. The IC50 (L02) was 7.3 nM.

`Cc1cc(N(C)c2ccc(N(C)C)cc2)c2ccccc2n1` gave an IC50 (MCF7 [1]) of 943 nM, an IC50 [2] of 33 nM and an IC50 (MCF-10A) of 49 nM. It also gave an IC50 (L02) of 227 nM.

With `Cc1ccc(N(C)c2cc(C)nc3ccccc23)cc1` the IC50 (MCF7 [1]) was 103 nM, the IC50 [2] was 54 nM and the IC50 (MCF-10A) was 184 nM. The IC50 (L02) was 1530 nM.

Molecule `Cc1cc(N(C)c2cnc3c(ccn3C)c2)c2ccccc2n1` has an IC50 (MCF7 [1]) of 4.5 nM, an IC50 [2] of 6.1 nM and an IC50 (MCF-10A) of 24 nM. For the same molecule, the IC50 (L02) was 10 nM.

Molecule `COc1cc(N(C)c2cc(C)nc3ccccc23)cc(OC)c1OC` has an IC50 (MCF7 [1]) of over 1000 nM, an IC50 [2] of 912 nM and an IC50 (MCF-10A) of over 1000 nM. For the same molecule, the IC50 (L02) was 4120 nM.

`COc1ccc(/C=C\c2cc(OC)c(OC)c(OC)c2)cc1O` [COMBRETASTATIN A4] showed an IC50 (MCF7 [1]) of 4.8 nM, an IC50 (MCF-10A) of 99 nM and an IC50 (L02) of 10.3 nM. The Activity (Tubulin (Homo sapiens)) was “Active” and the Activity (MCF7 [3]) was 37.5%.

Molecule `Cc1cc(N(C)c2ccc(C(F)(F)F)cc2)c2ccccc2n1` has an IC50 (MCF7 [1]) of over 1000 nM, an IC50 [2] of 859 nM and an IC50 (MCF-10A) of over 1000 nM. The IC50 (L02) was 3840 nM.

For `CC(=O)O[C@H]1C(=O)[C@@]2(C)[C@H]([C@H](OC(=O)c3ccccc3)[C@]3(O)C[C@H](OC(=O)[C@H](O)[C@@H](NC(=O)c4ccccc4)c4ccccc4)C(C)=C1C3(C)C)[C@]1(OC(C)=O)CO[C@@H]1C[C@@H]2O` [PACLITAXEL], the Activity (Tubulin (Homo sapiens)) was “inactive” and the Activity (MCF7 [4]) was 84.2%.

In the case of `CCN(CC)c1ccc(N(C)c2cc(C)nc3ccccc23)cc1`, the IC50 (MCF7 [1]) is reported as 25 nM, the IC50 [2] is reported as 267 nM and the IC50 (MCF-10A) is reported as 12 nM. For the same molecule, the IC50 (L02) was 31 nM.

`Cc1nc(N(C)c2cnc3c(ccn3C)c2)c2ccccc2n1` showed an IC50 (MCF7 [1]) of 2.1 nM, an IC50 [2] of 2.1 nM and an IC50 (MCF-10A) of 16 nM. The IC50 (L02) was 7.3 nM.
